# Measurements: ChEMBL document CHEMBL1153549 (Antimicrob Agents Chemother, 2008)
# Activity calls are given as the source filed them. No cut-off for these calls is given here.
# Key:
# Streptococcus pneumoniae [1] = assay: Antibacterial activity against Streptococcus pneumoniae ATCC 49619 by standard checkerboard method in presence of pulmonar surfactant and 50 mg/liter Ca2+; type: functional, organism-based
# In short: (§1)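 CLSI broth microdilution in cation-adjusted Mueller-Hinton broth combined with checkerboard of drug against pulmonary surfactant up to 1 mg/ml (25-fold dilution of Survanta); 50 mg/liter Ca2+ added for daptomycin only. Ratios of activity with vs without surfactant given as median and range of two separate experiments.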
# Staphylococcus aureus [2] = assay: Antibacterial activity against methicillin-resistant Staphylococcus aureus ATCC 33591 by standard checkerboard method in presence of pulmonar surfactant and 50 mg/liter Ca2+; type: functional, organism-based
# In short: (§2)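 Checkerboard combination of antibiotic with pulmonary surfactant (Survanta) by CLSI broth microdilution in cation-adjusted Mueller-Hinton broth. The top surfactant level was 1 mg/ml, a 25-fold dilution of Survanta. For daptomycin, the broth carried 50 mg/liter Ca2+.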
# Staphylococcus aureus [3] = assay: Ratio of antibacterial activity against methicillin-resistant Staphylococcus aureus ATCC 33591 in presence of 1 mg/ml pulmonar surfactant and 50 mg/liter Ca2+ to antibacterial against methicillin-resistant Staphylococcus aureus ATCC 33591; type: functional
# In short: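 Broth microdilution in cation-adjusted Mueller-Hinton broth (plus 50 mg/liter Ca2+ for daptomycin), with versus without 1 mg/ml pulmonary surfactant (Survanta). Reported as the median and range of activity ratios from two separate experiments.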
# Streptococcus pneumoniae [4] = assay: Ratio of antibacterial activity against Streptococcus pneumoniae ATCC 49619 in presence of 1 mg/ml pulmonar surfactant and 50 mg/liter Ca2+ to antibacterial against Streptococcus pneumoniae ATCC 49619; type: functional; in short: as §1
# Streptococcus pneumoniae [5] = assay: Antibacterial activity against Streptococcus pneumoniae ATCC 49619 by standard checkerboard method in presence of 0.2 to 1 mg/ml pulmonar surfactant; type: functional, organism-based; in short: as §1
# Staphylococcus aureus [6] = assay: Antibacterial activity against methicillin-resistant Staphylococcus aureus ATCC 33591 by standard checkerboard method in presence of 0.2 to 1 mg/ml pulmonar surfactant; type: functional, organism-based; in short: as §2
# Staphylococcus aureus [7] = assay: Antibacterial activity against methicillin-resistant Staphylococcus aureus ATCC 33591 by CLSI broth microdilution method; type: functional
# In short: (§3)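 MICs by CLSI reference broth microdilution in cation-adjusted Mueller-Hinton broth. For daptomycin testing, the medium was supplemented with 50 mg/liter Ca2+.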
# [8] = AUC (0 to 24) in epithelial lining fluid of healthy human at 10 mg/kg, iv once daily for 3 days; type: ADME, organism-based; design: time < 24 hr, dose 10 mg/kg, route intravenous; details: in vivo, 24 h
# [9] = Drug level in epithelial lining fluid of healthy human undergoing fiber-optic bronchoscopy at 10 mg/kg, iv once daily for 3 days measured at 8 hrs after start of infusion by validated liquid chromatography; type: ADME, organism-based; design: dose 10 mg/kg, route intravenous; details: read-out: Drug uptake
# Streptococcus pneumoniae [10] = assay: Antibacterial activity against […] Streptococcus pneumoniae; type: functional; in short: as §3
# [11] = Terminal half life in healthy human at 10 mg/kg, iv once daily for 3 days measured at 24 after start of infusion; type: ADME, organism-based; design: dose 10 mg/kg, route intravenous; details: in vivo, read-out: beta t1/2 (converted)
# In short: (§4)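 Plasma from healthy adults given 10 mg/kg IV over 60 min daily for 3 days, sampled before infusions 1 and 3 and 1, 2, 4, 6, 8, 12, 24 h after the third; validated LC-MS/MS (LLOQ 0.25 μg/ml). Noncompartmental analysis: Cmax, Tmax, Cmin observed; AUC0-24 linear trapezoidal; kel by log-linear regression; t1/2 = 0.693/kel; CL = dose/AUC0-24.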
# Homo sapiens [12] = assay: Toxicity in healthy human assessed as pulmonar infection at 10 mg/kg, iv once daily for 3 days; type: organism-based; design: dose 10 mg/kg, route intravenous; details: in vivo, 72 h
# [13] = Cmax in healthy human at 10 mg/kg, iv once daily for 3 days measured at 24 after start of infusion; type: ADME, organism-based; design: dose 10 mg/kg, route intravenous; details: in vivo; in short: as §4
# Staphylococcus aureus [14] = assay: Antibacterial activity against methicillin-susceptible Staphylococcus aureus; type: functional; in short: as §3
# Homo sapiens [15] = assay: Plasma protein binding in healthy human undergoing fiber-optic bronchoscopy at 10 mg/kg, iv once daily for 3 days; details: read-out: PPB (converted)
# Staphylococcus aureus [16] = assay: Antibacterial activity against methicillin-resistant Staphylococcus aureus; type: functional
# [17] = Tmax in healthy human at 10 mg/kg, iv once daily for 3 days measured at 24 after start of infusion; type: ADME, organism-based; design: dose 10 mg/kg, route intravenous; details: in vivo; in short: as §4
# [18] = Drug level in epithelial lining fluid of healthy human undergoing fiber-optic bronchoscopy at 10 mg/kg, iv once daily for 3 days measured at 24 hrs after start of infusion by validated liquid chromatography; type: ADME, organism-based; design: dose 10 mg/kg, route intravenous; details: read-out: Drug uptake
# [19] = Plasma concentration in healthy human undergoing fiber-optic bronchoscopy at 10 mg/kg, iv once daily for 3 days measured at 24 hrs after start of infusion by validated liquid chromatography; type: ADME, organism-based; design: dose 10 mg/kg, route intravenous
# [20] = Ratio of drug level in alveolar macrophage to plasma of healthy human undergoing fiber-optic bronchoscopy at 10 mg/kg, iv once daily for 3 days measured at 12 hrs after start of infusion; details: alveolar macrophages / plasma
# Homo sapiens [21] = assay: Toxicity in healthy human at 10 mg/kg, iv once daily for 3 days by clinical laboratory test; type: organism-based; design: dose 10 mg/kg, route intravenous; details: in vivo, 72 h
# In short: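 Safety monitored by physical examinations, electrocardiographs and clinical laboratory tests (hematology, serum chemistry, urinalysis) at screening and specified times during 3 days of 10 mg/kg 1-h IV infusions.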
# [22] = Drug level in alveolar macrophage of healthy human undergoing fiber-optic bronchoscopy at 10 mg/kg, iv once daily for 3 days measured at 8 hrs after start of infusion by validated liquid chromatography; type: ADME, organism-based; design: dose 10 mg/kg, route intravenous; details: alveolar macrophages, read-out: Drug uptake
# [23] = Drug level in alveolar macrophage of healthy human undergoing fiber-optic bronchoscopy at 10 mg/kg, iv once daily for 3 days measured at 12 after start of infusion by validated liquid chromatography; type: ADME, organism-based; design: dose 10 mg/kg, route intravenous; details: alveolar macrophages, read-out: Drug uptake
# [24] = Drug level in alveolar macrophage of healthy human undergoing fiber-optic bronchoscopy at 10 mg/kg, iv once daily for 3 days measured at 24 after start of infusion by validated liquid chromatography; type: ADME, organism-based; design: dose 10 mg/kg, route intravenous; details: alveolar macrophages, read-out: Drug uptake
# Homo sapiens [25] = assay: Toxicity in healthy human assessed as pulmonar inflammation at 10 mg/kg, iv once daily for 3 days; type: organism-based; design: dose 10 mg/kg, route intravenous; details: in vivo, 72 h
# [26] = Ratio of drug level in alveolar macrophage to plasma of healthy human undergoing fiber-optic bronchoscopy at 10 mg/kg, iv once daily for 3 days measured at 24 hrs after start of infusion; details: alveolar macrophages / plasma
# Streptococcus pneumoniae [27] = assay: Antibacterial activity against Streptococcus pneumoniae
# Homo sapiens [28] = assay: Toxicity in healthy human at 10 mg/kg/day infused over 1 hr; type: organism-based; details: in vivo
# [29] = Plasma concentration in healthy human undergoing fiber-optic bronchoscopy at 10 mg/kg, iv once daily for 3 days measured at 12 hrs after start of infusion by validated liquid chromatography; type: ADME, organism-based; design: dose 10 mg/kg, route intravenous
# [30] = Clearance at steady state in healthy human at 10 mg/kg, iv once daily for 3 days measured at 24 after start of infusion; type: ADME, organism-based; design: dose 10 mg/kg, route intravenous; details: in vivo, read-out: CLss (converted); in short: as §4
# Mus musculus = assay: fAUC (0 to 24) in mouse pneumonia model at 40 mg/kg; type: ADME, organism-based; design: dose 40 mg/kg; details: in vivo
# [31] = Mean residence time in healthy human at 10 mg/kg, iv once daily for 3 days measured at 24 after start of infusion; type: ADME, organism-based; design: dose 10 mg/kg, route intravenous; details: in vivo; in short: as §4
# [32] = Cmin in healthy human at 10 mg/kg, iv once daily for 3 days measured at 24 after start of infusion; type: ADME, organism-based; design: dose 10 mg/kg, route intravenous; details: in vivo, read-out: Cmin; in short: as §4
smiles,measurement,setting,value
CCCCCCCCCC(=O)N[C@@H](Cc1c[nH]c2ccccc12)C(=O)N[C@H](CC(N)=O)C(=O)N[C@@H](CC(=O)O)C(=O)N[C@@H]1C(=O)NCC(=O)N[C@@H](CCCN)C(=O)N[C@@H](CC(=O)O)C(=O)N[C@H](C)C(=O)N[C@@H](CC(=O)O)C(=O)NCC(=O)N[C@H](CO)C(=O)N[C@@H]([C@H](C)CC(=O)O)C(=O)N[C@@H](CC(=O)c2ccccc2N)C(=O)O[C@@H]1C,Activity,Streptococcus pneumoniae [1],inactive
same,Activity,Staphylococcus aureus [2],inactive
same,Ratio,Staphylococcus aureus [3],32
same,Ratio,Streptococcus pneumoniae [4],128
CO/N=C(\C(=O)N[C@@H]1C(=O)N2C(C(=O)O)=C(CSc3nc(=O)c(O)nn3C)CS[C@H]12)c1csc(N)n1,Activity,Streptococcus pneumoniae [5],Active
same,Activity,Staphylococcus aureus [6],Active
CCCCCCCCCCNCCN[C@@]1(C)C[C@H](O[C@H]2[C@H](Oc3c4cc5cc3Oc3ccc(cc3Cl)[C@@H](O)[C@@H](NC(=O)[C@@H](CC(C)C)NC)C(=O)N[C@@H](CC(N)=O)C(=O)N[C@H]5C(=O)N[C@H]3C(=O)N[C@H](C(=O)N[C@H](C(=O)O)c5cc(O)c(CNCP(=O)(O)O)c(O)c5-c5cc3ccc5O)[C@H](O)c3ccc(c(Cl)c3)O4)O[C@H](CO)[C@@H](O)[C@@H]2O)O[C@@H](C)[C@H]1O [TELAVANCIN],Activity,Staphylococcus aureus [7],0.5 µg/mL
same,AUC,[8],45 µg/h/mL
same,concentration at 8 h,[9],3.7 µg/mL
same,MIC90,Streptococcus pneumoniae [10],0.03 mg/L
same,half-life,[11],7.41 h
same,Activity,Homo sapiens [12],Non-toxic
same,Cmax,[13],116 µg/mL
same,MIC90,Staphylococcus aureus [14],0.5 mg/L
same,fraction unbound at 72 h,Homo sapiens [15],0.1
same,MIC90,Staphylococcus aureus [16],0.5 mg/L
same,Tmax,[17],1 h
same,concentration at 24 h,[18],0.9 µg/mL
same,concentration at 24 h,[19],7.28 µg/mL
same,Activity,Streptococcus pneumoniae [5],Active
same,Kp at 12 h,[20],1.93
same,Activity,Homo sapiens [21],Non-toxic
same,concentration at 8 h,[22],19 µg/mL
same,concentration at 72 h,[23],45 µg/mL
same,concentration at 72 h,[24],42 µg/mL
same,Activity,Homo sapiens [25],Non-toxic
same,Kp at 24 h,[26],6.67
same,MIC90,Streptococcus pneumoniae [27],0.03 mg/L
same,Activity,Homo sapiens [28],Non-toxic
same,concentration at 12 h,[29],22.9 µg/mL
same,Activity,Staphylococcus aureus [6],Active
same,clearance,[30],0.013 L/h/kg
same,fAUC,Mus musculus,52.3 µg/h/mL
same,MRT,[31],9.42 h
same,concentration at 72 h,[32],8.11 µg/mL
CN[C@H](CC(C)C)C(=O)N[C@H]1C(=O)N[C@@H](CC(N)=O)C(=O)N[C@H]2C(=O)N[C@H]3C(=O)N[C@H](C(=O)N[C@H](C(=O)O)c4cc(O)cc(O)c4-c4cc3ccc4O)[C@H](O)c3ccc(c(Cl)c3)Oc3cc2cc(c3O[C@@H]2O[C@H](CO)[C@@H](O)[C@H](O)[C@H]2O[C@H]2C[C@](C)(N)[C@H](O)[C@H](C)O2)Oc2ccc(cc2Cl)[C@H]1O,Activity,Streptococcus pneumoniae [5],Active
same,Activity,Staphylococcus aureus [6],Active
